Compound activity from PubChem BioAssay.
Sampled rows, rich in hits. Any-hit rate of the full collection: about 3.1%.
KCNK3 inh: human KCNK3 channel inhibition, primary screen | 340,000 tested, 0.84% active | O14649 | B-score at 10 µM | CHO-KCNK3 thallium flux, FluxOR fluorescence; hits give low values;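 active means B-score under library mean minus 4 SD, starting fluorescence ratio at most library mean plus 5 SD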;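 further: more negative B-score means stronger inhibition of thallium flux through KCNK3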
KCNQ1 pot: potentiates or activates the human KCNQ1 potassium channel | B-score at 10 µM | CHO-K1 KCNQ1, thallium flux FluxOR fluorescence; hits give high values | 310,000 tested, 0.35% active | P51787;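 active means fluorescence ratio B-score, a plate-corrected score, at least three library SD, with initial intensity B-score within 5 SD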
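Doses: Single concentration per compound, DMSO matched to controls | Test system: KCNQ1-transfected CHO-K1 cells | Timing: 90 min dye loading and 20 min compound exposure, both at room temperature | Measured by: Kinetic FluxOR thallium fluorescence, 10-s 1-Hz baseline, 110-s post-stimulus read | Medium: Assay buffer with matched DMSO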
KCNQ1 inh: human KCNQ1 channel inhibition. CHO-K1 KCNQ1, FluxOR thallium flux fluorescence; hits give high values. B-score at 10 µM. 310,000 tested, 1.3% active. AID 2642;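 active means compounds whose thallium flux B-score, printed positive for inhibition, exceeds three library SD while starting fluorescence stays within three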;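 further: channel opened by potassium depolarization with thallium stimulus after 20 min compound exposure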
hERG rescue: hERG (human) protection from proarrhythmic block | CHO-hERG, FluxOR thallium flux, dofetilide IC70 present | 310,000 tested, 0.51% active | AID 1511 | Q12809 | activation (rescue from dofetilide block), less the hit threshold, % at 10 µM;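 active means activation above the mean of controls blocked by dofetilide plus 5 SD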;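 further: thallium influx through hERG after potassium depolarization seen as dye fluorescence rise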
Target sequence (Q12809 whole entry, looked up): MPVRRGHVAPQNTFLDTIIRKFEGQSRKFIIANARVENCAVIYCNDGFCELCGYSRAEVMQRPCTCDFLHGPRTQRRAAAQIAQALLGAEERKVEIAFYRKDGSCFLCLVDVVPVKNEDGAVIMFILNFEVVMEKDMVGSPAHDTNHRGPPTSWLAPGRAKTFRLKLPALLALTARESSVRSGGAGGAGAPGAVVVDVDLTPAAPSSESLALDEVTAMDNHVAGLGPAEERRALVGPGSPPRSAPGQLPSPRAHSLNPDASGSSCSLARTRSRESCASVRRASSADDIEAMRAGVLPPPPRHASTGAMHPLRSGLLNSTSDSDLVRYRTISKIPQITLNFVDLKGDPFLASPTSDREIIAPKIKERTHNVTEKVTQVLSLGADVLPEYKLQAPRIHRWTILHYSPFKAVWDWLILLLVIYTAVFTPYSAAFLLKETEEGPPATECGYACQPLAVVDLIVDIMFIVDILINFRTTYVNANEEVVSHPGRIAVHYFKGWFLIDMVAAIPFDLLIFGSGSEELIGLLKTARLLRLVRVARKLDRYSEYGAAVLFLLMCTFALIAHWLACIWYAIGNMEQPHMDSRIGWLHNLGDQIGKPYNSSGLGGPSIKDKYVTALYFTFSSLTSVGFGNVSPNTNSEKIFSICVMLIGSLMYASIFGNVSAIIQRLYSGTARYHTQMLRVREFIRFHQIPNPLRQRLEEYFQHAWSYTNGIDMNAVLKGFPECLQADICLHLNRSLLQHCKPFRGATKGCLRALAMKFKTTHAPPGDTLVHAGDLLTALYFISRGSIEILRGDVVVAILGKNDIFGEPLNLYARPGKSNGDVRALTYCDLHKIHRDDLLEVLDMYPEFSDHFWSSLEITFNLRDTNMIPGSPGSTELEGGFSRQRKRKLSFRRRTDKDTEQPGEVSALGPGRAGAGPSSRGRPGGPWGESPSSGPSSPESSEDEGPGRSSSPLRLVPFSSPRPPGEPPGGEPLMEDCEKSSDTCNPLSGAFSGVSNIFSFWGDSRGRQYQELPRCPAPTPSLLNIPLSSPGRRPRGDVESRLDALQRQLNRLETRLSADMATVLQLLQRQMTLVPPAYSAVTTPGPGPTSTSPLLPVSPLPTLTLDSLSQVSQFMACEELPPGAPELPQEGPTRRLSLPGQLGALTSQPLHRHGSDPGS
KCNK9 inh: human KCNK9 channel inhibition | Q9NPC2 | HEK293 KCNK9, FluxOR thallium flux fluorescence; hits give low values | B-score at 10 µM | 310,000 tested, 1.2% active;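 active means ratio B-score over 3 SD below the library mean, with starting fluorescence within 5 SD of its mean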;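 further: negative B-score means less thallium flux so channel inhibition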
KCNQ1 block val: reconfirmed blocker of the human KCNQ1 potassium channel. shares compounds with KCNQ1 inh. KCNQ1 cell line, FluxOR thallium flux fluorescence. inhibition, % at 10 µM. 1,600 tested, 93% active;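 active means primary screen active, with duplicate mean exceeding buffer control mean plus 3 SD of buffer wells, cut at about 28% in these data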
CHO Tl flux: activity in parental CHO cells lacking KCNQ1 | shares compounds with KCNQ1 inh | parental CHO-K1, FluxOR thallium flux fluorescence ratio; hits give low values; zero means no signal rise above baseline | fluorescence ratio (Tl flux) at 10 µM | 1,600 tested, 21% active | AID 588366;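 active means mean of duplicate thallium-flux fluorescence ratios in parental host cells more than 5 SD below the buffer control mean, cut at about 0.38 in these data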;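 further: ratio is peak minus minimum fluorescence divided by baseline fluorescence; actives read low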
KCNQ1 APC inh: blocks human KCNQ1 current in automated patch clamp; calls only at 10 µM; 490 tested, 20% active; shares compounds with KCNQ1 inh; AID 624120; KCNQ1-CHO cells;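 active means KCNQ1 current drop exceeding 3 SD of negative control wells, seen in both duplicate runs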;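 further: steady state current during a 2 s step from -80 to +40 mV; negative values mean current inhibition and positive values mean potentiation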
KCNQ2 spec: selectivity of KCNQ1 inhibitors: inhibition of rat KCNQ2 channel | shares compounds with KCNQ1 inh | 1,600 tested, 71% active | inhibition, % at 10 µM | KCNQ2 cells, FluxOR thallium flux fluorescence;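 active means mean percent inhibition of the KCNQ2 thallium signal more than 5 SD above the buffer-only control wells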;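 further: KCNQ2 expressed in CHO cells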
KCNQ1 KCNE1 spec: KCNQ1 inhibitor that also blocks human KCNQ1/KCNE1 channel. AID 652147. KCNQ1/KCNE1 cells, FluxOR thallium flux fluorescence. shares compounds with KCNQ1 inh. inhibition, % at 10 µM. 1,600 tested, 77% active;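 active means mean percent inhibition of duplicate wells above the buffer-only control mean plus 3 SD of those controls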
Of the large screens only hits and unclear results are named; the others gave an inactive call (follow-up assays come after a bar, where shown).

Cc1nnc(SCc2cc(=O)oc3ccc4ccccc4c23)n1Cc1ccccc1	none
COc1ccccc1NC(=O)N(Cc1ccccc1)c1ccccn1	KCNQ1 inh 7 | KCNQ1 block val 95 | CHO Tl flux inactive | KCNQ1 APC inh inactive | KCNQ2 spec 85% | KCNQ1 KCNE1 spec 102%
Cc1cc2nc(CCN(C(=S)NCC(C)C)C3CCCC3)[nH]c2cc1C	KCNQ1 inh 8 | KCNQ1 block val 167 | CHO Tl flux inactive | KCNQ1 APC inh inactive | KCNQ2 spec 101% | KCNQ1 KCNE1 spec inactive
O=C(Nc1ccc(F)cc1)c1cc(S(=O)(=O)Nc2ccc(F)cc2)cs1	KCNQ1 inh 7 | KCNQ1 block val 66 | CHO Tl flux inactive | KCNQ2 spec 62% | KCNQ1 KCNE1 spec inactive
CC(C)c1cc2c(c(O)c1O)[C@@]13CCCC(C)(C)C1CC2OC3=O (some centres not stated)	none
CCN(C(=O)c1ccco1)C1C2CC3CC(C2)CC1C3 (configuration not stated)	none
Cc1cccc(Cn2nc(C(C)(C)C)cc2C(=O)Nc2ccc(F)cc2)c1	KCNQ1 inh 12 | KCNQ1 block val 175 | CHO Tl flux 0.22 | KCNQ2 spec 144% | KCNQ1 KCNE1 spec active
O=C(CS(=O)(=O)c1c[nH]c2ccccc12)NC1CCCCC1	none
O=C(NCC1CCCN(Cc2ccc3nonc3c2)C1)c1cccc(C(F)(F)F)c1 (configuration not stated)	none
CCN(CC)CCSc1nnc2c3ccccc3n(CCc3ccccc3)c2n1	none
Clc1ccc(-c2cc3ccccc3nc2N2CCCC2)cc1	KCNQ1 inh 12 | KCNQ1 block val 130 | CHO Tl flux inactive | KCNQ1 APC inh inactive | KCNQ2 spec 83% | KCNQ1 KCNE1 spec 167%
COc1ccc(-n2c(C)cc(C(=O)COC(=O)Cn3cnc4ccccc43)c2C)cc1	KCNQ1 inh 9 | KCNQ1 block val 97 | CHO Tl flux inactive | KCNQ1 APC inh inactive | KCNQ2 spec 85% | KCNQ1 KCNE1 spec 110%
O=c1c2c3c(sc2nc(NCCO)n1Cc1ccco1)CCCCC3	none
O=C(Nc1cccnc1)Nc1cc(Cl)cc(Cl)c1	none
c1ccc(-c2nc(N3CCCCC3)nc3ccccc23)cc1	KCNQ1 inh 7 | KCNQ1 block val 118 | CHO Tl flux inactive | KCNQ1 APC inh inactive | KCNQ2 spec 113% | KCNQ1 KCNE1 spec 174%
CCN1CCN(CCNC(=O)CCc2c(C)c3c(C)nn(-c4ccccc4)c3n(C)c2=O)CC1	none
CCC(C(=O)OC)n1cnc2scc(-c3ccc(C)c(C)c3)c2c1=O (configuration not stated)	KCNQ1 inh 7 | KCNQ1 block val 52 | CHO Tl flux inactive | KCNQ2 spec 61% | KCNQ1 KCNE1 spec inactive
CC1CCC(=C(C#N)C(=O)Nc2cccc(Cl)c2)CC1 (configuration not stated)	KCNQ1 inh 15 | KCNQ1 block val 96 | CHO Tl flux inactive | KCNQ1 APC inh active | KCNQ2 spec 94% | KCNQ1 KCNE1 spec 82%
COc1ccc(CC(=O)Nc2ccccc2C(=O)N2CCOCC2)cc1	none
O=C(N[C@@H](Cc1ccccc1)C(=O)OCc1ccccc1)c1nc[nH]c1C(=O)NCc1ccccc1	none
Cc1ccc(C)c(N2CCN(C(=O)CCc3nc(-c4ccccc4)no3)CC2)c1	none (no result: KCNQ1 pot, KCNQ1 inh, hERG rescue, KCNK9 inh)
Cc1sc(NC(=O)COc2ccccc2)c(C#N)c1-c1ccccc1	none
O=C(Nc1nc(-c2ccccc2)c(C(=O)c2ccccc2)s1)c1ccc(S(=O)(=O)N2CCCCC2)cc1	KCNQ1 inh 8 | KCNQ1 block val 83 | CHO Tl flux inactive | KCNQ2 spec inactive | KCNQ1 KCNE1 spec 112%
COc1cccc(N2CCc3c(C)nc4ccc(Cl)cc4c32)c1	KCNQ1 inh 6 | KCNQ1 block val 102 | CHO Tl flux inactive | KCNQ1 APC inh active | KCNQ2 spec 98% | KCNQ1 KCNE1 spec 77%
Oc1ccc2ccccc2c1/C=N/c1nc2c(s1)CCCC2	none
CCOc1ccc(NC(C)c2cc(Cl)ccc2O)cc1 (configuration not stated)	none
CCCOc1ccc(C(=O)NNC(=S)NC(=O)c2cc(-c3ccc(Cl)cc3)nc3ccccc23)cc1	none
CCCCn1c(N)c(S(=O)(=O)c2ccc(C)cc2)c2nc3ccccc3nc21	KCNQ1 inh 14 | KCNQ1 block val 88 | CHO Tl flux 0.38 | KCNQ2 spec 71% | KCNQ1 KCNE1 spec 93%
CC(=O)Nc1cccc(-c2csc(Nc3cc(C)ccn3)n2)c1	KCNQ1 inh 6 | KCNQ1 block val 70 | CHO Tl flux inactive | KCNQ2 spec 90% | KCNQ1 KCNE1 spec 38%
c1ccc2c(N3CCCCC3)nc(N3CCCC3)nc2c1	KCNQ1 inh 9 | KCNQ1 block val 36 | CHO Tl flux inactive | KCNQ2 spec inactive | KCNQ1 KCNE1 spec inactive
CCOc1ccc(NC(=S)NCc2ccc3c(c2)OCO3)cc1	KCNQ1 inh 6 | KCNQ1 block val 39.5 | CHO Tl flux inactive | KCNQ2 spec 95.7% | KCNQ1 KCNE1 spec 38.0%
O=[N+]([O-])c1ccc2nc(SCc3ccccc3Cl)sc2c1	KCNQ1 inh 15 | KCNQ1 block val 106 | CHO Tl flux inactive | KCNQ1 APC inh inactive | KCNQ2 spec 117% | KCNQ1 KCNE1 spec 116%
Cc1ccc(OCCC(=O)OCC(=O)NC2CCS(=O)(=O)C2)cc1 (configuration not stated)	none
CCC(C)(C)n1nnnc1C(c1ccccn1)N1CCOCC1 (configuration not stated)	none
Cc1nn(C)c(C)c1NC(=O)Nc1ccc(Cl)c(Cl)c1	KCNQ1 inh 6 | KCNQ1 block val 77 | CHO Tl flux inactive | KCNQ2 spec inactive | KCNQ1 KCNE1 spec 76%
CCC(C)c1ccccc1NC(=O)C(C)OC(=O)CN1C(=O)NC(C)(C)C1=O (configuration not stated)	none
Fc1ccc(CSc2nc3ccccc3[nH]2)c2ccccc12	KCNQ1 inh 6 | KCNQ1 block val 124 | CHO Tl flux 0.35 | KCNQ2 spec 107% | KCNQ1 KCNE1 spec 124%
